A short description of assay [1]: Inhibition of adenylosuccinate synthase at 5:1 aspartate to compound ratio.
The nature of assay [2]: Inhibition of adenylosuccinate synthase at 1:1 aspartate to compound ratio.
Assay [3] in a line: Inhibition of adenylosuccinate synthase at 10 mM. The procedure, abridged:
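Recombinant His-tagged AdSS (pMOB45 in E. coli BL21(DE3), IPTG-induced at 18 °C, IMAC-purified); 2.0 µg per 100 µl reaction in 20 mM Hepes pH 7.5, 50 µM IMP, 25 µM GTP, 500 µM MgCl2, 10 mM test compound. Started at room temperature with 100 or 500 µM aspartate, frozen after 5 min. Adenylosuccinate quantified by HPLC (266 nm, pH 4.4 phosphate/PIC A/methanol), peak areas over three runs.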

Calls of active or inactive are those of the source. No cut-off for these calls is given here.

A word on the inhibition: it is how much of the control response was suppressed. For `CCC(C)C(C(=O)O)N(O)C=O` (centres undefined), the inhibition entry in assay [1] is “inactive”. Also, the inhibition entry in assay [2] was “Active”.

As for `CCCC(C(=O)O)N(O)C=O` (centres undefined), the inhibition entry in assay [1] was “inactive”. In addition, the inhibition result in assay [2] is “Active”.

`O=CN(O)CCC(=O)O`: the inhibition entry in assay [1] and in assay [2] was “inactive” each time.

Turning to `O=CN(O)CCCCC(=O)O`, the inhibition entry in assay [1] and in assay [2] was “inactive” throughout.

For `CCC(C(=O)O)N(O)C=O` (centres undefined), in assay [1], the inhibition result is “inactive”. Also, in assay [2], the inhibition entry is “Active”.

Turning to `CC(CCC(=O)O)NO` (centres undefined), the inhibition entry in assay [1] and in assay [2] was “inactive” throughout.

Turning to `O=CN(O)CCCC(=O)O`, the inhibition entry in assay [1] and in assay [2] was “inactive” throughout.

For the compound `O=C(O)CCNO`, the inhibition result in assay [1] and in assay [2] was “inactive” throughout.

`O=CN(O)CC(=O)O`: in assay [1] (concentration not given here), the inhibition is 80%. The inhibition result in assay [2] was “inactive”. The inhibition entry in assay [3] was “Active”.

As to `O=CN(O)C(CC(=O)O)C(=O)O` (centres undefined), the inhibition in assay [2] (concentration not given here) stood at 30%.

Regarding `CC(C(=O)O)N(O)C=O` (centres undefined), the inhibition in assay [1] (concentration not given here) came out at 50%; in assay [2] (concentration not given here), 90%.

For `CC(CCC(=O)O)N(O)C=O` (centres undefined), the inhibition result in assay [1] and in assay [2] was “inactive” each time.

`O=C(O)CCCNO`: the inhibition result in assay [1] and in assay [2] was “inactive” in each case.

For `O=CN(O)C(CCC(=O)O)C(=O)O` (centres undefined), the inhibition in assay [2] (concentration not given here) came to 60%.

On to `O=C(O)CNO`, for which the inhibition result in assay [1] and in assay [2] was “inactive” each time.
